Experimental data taken from ChEMBL document CHEMBL1126582, “Symmetry-based inhibitors of HIV protease. Structure-activity studies of acylated 2,4-diamino-1,5-diphenyl-3-hydroxypentane and 2,5-diamino-1,6-diphenylhexane-3,4-diol” (J Med Chem, 1993).
pEC50, pIC50: −log10 of the molar value. ≈ marks a conversion by molar mass, not a printed value.

Tests used:
[1] = Estimated solubility (buffer pH 7.4); assay type: ADME; conditions: read-out: S
Outline: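 Solubility was estimated in pH 7.4 phosphate buffer.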

MT4 = assay: In vitro for cytotoxicity in MT-4 lymphocytes in the absence of HIV infection.; assay type: functional; conditions: Homo sapiens
Outline: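 Uninfected MT-4 lymphocytes were cultured with compound. CC50 is the concentration at which 50% of cells remain viable.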

[2] = test system: Human immunodeficiency virus 1; assay: In vitro for inhibition of cytopathic effect of HIV-1 3B in MT-4 lymphocytes.; assay type: functional, organism-based
Outline: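 MT-4 lymphocytes were infected with HIV-1 3B at an MOI of either 0.001 or 0.032 tissue culture infective dose per cell. EC50 is the concentration preventing 50% of viral cytopathic effect, from a single triplicate assay. No effect means no activity up to 100 μM or up to the cytotoxic concentration.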

[3] = target: Human immunodeficiency virus type 1 protease (Human immunodeficiency virus 1, UniProt Q72874); assay: Inhibition of purified recombinant HIV-1 protease in a fluorogenic assay
Outline: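 Purified recombinant HIV-1 protease, with cleavage of the fluorogenic substrate DABCYL-[…]-Pro-Ile-Val-Gln-EDANS as read-out. Value is the inhibitor concentration giving 50% inhibition of protease activity.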

Structure (SMILES) | solubility [1] [µg/mL] | CC50 (MT4) [nM] | pEC50 [2] | pIC50 [3]
CC(C)[C@H](NC(=O)OCc1ccccn1)C(=O)N[C@@H](Cc1ccccc1)[C@@H](O)[C@H](Cc1ccccc1)NC(=O)[C@H](NC(=O)OCc1ccccc1)C(C)C | 0.6 (≈ 0.813 µM) | > 100000 | 5.66 | 8.52
CC(C)[C@H](NC(=O)N(C)Cc1ccccn1)C(=O)N[C@@H](Cc1ccccc1)[C@H](O)[C@@H](O)[C@H](Cc1ccccc1)NC(=O)[C@H](NC(=O)N(C)Cc1nccs1)C(C)C | 10.9 (≈ 13.6 µM) | > 100000 | 6.66 | > 9.00
CC(C)[C@H](NC(=O)N(C)Cc1ccccn1)C(=O)N[C@@H](Cc1ccccc1)[C@H](O)[C@@H](O)[C@H](Cc1ccccc1)NC(=O)[C@H](NC(=O)N(C)Cc1cccnc1)C(C)C | 420 (≈ 528 µM) | > 100000 | 6.32 | > 9.00
CC(C)[C@H](NC(=O)N(C)Cc1ccccn1)C(=O)N[C@@H](Cc1ccccc1)[C@@H](O)[C@@H](O)[C@H](Cc1ccccc1)NC(=O)[C@H](NC(=O)N(C)Cc1ccccn1)C(C)C | 225 (≈ 283 µM) | > 100000 | 5.82 | 8.78
CC(C)[C@H](NC(=O)N(C)Cc1nc2ccccc2[nH]1)C(=O)N[C@@H](Cc1ccccc1)[C@@H](O)[C@@H](O)[C@H](Cc1ccccc1)NC(=O)[C@H](NC(=O)N(C)Cc1nc2ccccc2[nH]1)C(C)C | 12 (≈ 13.7 µM) | 55000 | 5.30 | > 9.00
CC(C)[C@H](NC(=O)/C=C/c1ccccn1)C(=O)N[C@@H](Cc1ccccc1)[C@@H](O)[C@@H](O)[C@H](Cc1ccccc1)NC(=O)[C@H](NC(=O)/C=C/c1ccccn1)C(C)C | 6.8 (≈ 8.94 µM) | > 100000 | 5.96 | > 9.00
CC(C)[C@H](NC(=O)N(C)Cc1cscn1)C(=O)N[C@@H](Cc1ccccc1)[C@H](O)[C@H](O)[C@H](Cc1ccccc1)NC(=O)[C@H](NC(=O)N(C)Cc1cscn1)C(C)C | 6.5 (≈ 8.05 µM) | > 100000 | 6.30 | > 9.00
CC(C)[C@H](NC(=O)N(C)CCc1ccccn1)C(=O)N[C@@H](Cc1ccccc1)[C@@H](O)[C@@H](O)[C@H](Cc1ccccc1)NC(=O)[C@H](NC(=O)N(C)CCc1ccccn1)C(C)C | 355 (≈ 431 µM) | > 100000 | 4.89 | 7.66
CC(C)[C@H](NC(=O)N(C)Cc1cscn1)C(=O)N[C@@H](Cc1ccccc1)[C@@H](O)[C@@H](O)[C@H](Cc1ccccc1)NC(=O)[C@H](NC(=O)N(C)Cc1cscn1)C(C)C | 286 (≈ 354 µM) | > 100000 | 6.20 | > 9.00
CC(C)[C@H](NC(=O)OCc1cccnc1)C(=O)N[C@@H](Cc1ccccc1)[C@@H](O)[C@@H](O)[C@H](Cc1ccccc1)NC(=O)[C@H](NC(=O)OCc1cccnc1)C(C)C | 31 (≈ 40.3 µM) | > 100000 | 6.36 | > 9.00
CC(C)[C@H](NC(=O)N(C)Cc1nccs1)C(=O)N[C@@H](Cc1ccccc1)[C@@H](O)[C@H](O)[C@H](Cc1ccccc1)NC(=O)[C@H](NC(=O)N(C)Cc1nccs1)C(C)C | 101 (≈ 125 µM) | > 100000 | 6.41 | > 9.00
CC(C)[C@H](NC(=O)N(C)Cc1ccccn1)C(=O)N[C@@H](Cc1ccccc1)[C@H](O)[C@@H](O)[C@H](Cc1ccccc1)NC(=O)[C@H](NC(=O)N(C)Cc1csc(N)n1)C(C)C | 386 (≈ 473 µM) | > 100000 | 6.25 | > 9.00
CC(C)[C@H](NC(=O)N(C)Cc1ccccn1)C(=O)N[C@@H](Cc1ccccc1)[C@H](O)[C@@H](O)[C@H](Cc1ccccc1)NC(=O)[C@H](NC(=O)N(C)Cc1cscn1)C(C)C | 1 (≈ 1.25 µM) | > 100000 | 6.70 | > 9.00
CC(C)[C@H](NC(=O)OCCN1CCOCC1)C(=O)N[C@@H](Cc1ccccc1)C(O)[C@H](Cc1ccccc1)NC(=O)[C@H](NC(=O)OCCN1CCOCC1)C(C)C (stereo partly drawn) | 273 (≈ 349 µM) | – | – | 6.74
CC(C)[C@H](NC(=O)OCc1ccccc1)C(=O)N[C@@H](Cc1ccccc1)[C@H](O)[C@H](O)[C@H](Cc1ccccc1)NC(=O)[C@H](NC(=O)OCc1ccccc1)C(C)C | – | > 100000 | 7.15 | > 9.00
CC(C)[C@H](NC(=O)OCc1ccccc1)C(=O)N[C@@H](Cc1ccccc1)[C@@H](O)[C@H](Cc1ccccc1)NC(=O)[C@H](NC(=O)OCc1ccccc1)C(C)C | > 0.03 | > 100000 | – | –
CC(C)[C@H](NC(=O)/C=C/c1cccnc1)C(=O)N[C@@H](Cc1ccccc1)[C@@H](O)[C@@H](O)[C@H](Cc1ccccc1)NC(=O)[C@H](NC(=O)/C=C/c1cccnc1)C(C)C | 23 (≈ 30.2 µM) | > 100000 | 5.21 | 8.28
CC(C)[C@H](NC(=O)N(C)Cc1cccnc1)C(=O)N[C@@H](Cc1ccccc1)[C@@H](O)[C@@H](O)[C@H](Cc1ccccc1)NC(=O)[C@H](NC(=O)N(C)Cc1cccnc1)C(C)C | 338 (≈ 425 µM) | > 100000 | 5.24 | 8.80

Structure (SMILES) | solubility [1] [µg/mL] | CC50 (MT4) [nM] | pEC50 [2] | pIC50 [3]
CC(C)[C@H](NC(=O)OCc1cccnc1)C(=O)N[C@@H](Cc1ccccc1)[C@H](O)[C@H](O)[C@H](Cc1ccccc1)NC(=O)[C@H](NC(=O)OCc1cccnc1)C(C)C | 0.41 (≈ 0.533 µM) | – | – | > 9.00
CC(C)[C@H](NC(=O)CN1CCOCC1)C(=O)N[C@@H](Cc1ccccc1)[C@@H](O)[C@@H](O)[C@H](Cc1ccccc1)NC(=O)[C@H](NC(=O)CN1CCOCC1)C(C)C | – | – | – | 8.12
CC(C)[C@H](NC(=O)OCc1cccnc1)C(=O)N[C@@H](Cc1ccccc1)[C@@H](O)[C@H](O)[C@H](Cc1ccccc1)NC(=O)[C@H](NC(=O)OCc1cccnc1)C(C)C | 0.5 (≈ 0.65 µM) | – | – | > 9.00
CC(C)[C@H](NC(=O)N(C)Cc1cccnc1)C(=O)N[C@@H](Cc1ccccc1)[C@@H](O)[C@H](O)[C@H](Cc1ccccc1)NC(=O)[C@H](NC(=O)N(C)Cc1cccnc1)C(C)C | 153 (≈ 192 µM) | > 100000 | 5.77 | > 9.00
CC(C)[C@H](NC(=O)N(C)Cc1ccccn1)C(=O)N[C@@H](Cc1ccccc1)[C@@H](O)[C@H](O)[C@H](Cc1ccccc1)NC(=O)[C@H](NC(=O)N(C)Cc1ccccn1)C(C)C | 197 (≈ 248 µM) | > 100000 | 6.57 | > 9.00
CC(C)[C@H](NC(=O)N(C)CCc1ccccn1)C(=O)N[C@@H](Cc1ccccc1)[C@@H](O)[C@H](O)[C@H](Cc1ccccc1)NC(=O)[C@H](NC(=O)N(C)CCc1ccccn1)C(C)C | 66 (≈ 80.2 µM) | 61000 | 5.38 | 8.28
CC(C)[C@H](NC(=O)OCc1cccnc1)C(=O)N[C@@H](Cc1ccccc1)[C@@H](O)[C@H](Cc1ccccc1)NC(=O)[C@H](NC(=O)OCc1ccccc1)C(C)C | 0.9 (≈ 1.22 µM) | > 100000 | 5.55 | 8.40
CC(C)[C@H](NC(=O)N(C)Cc1nc2ccccc2[nH]1)C(=O)N[C@@H](Cc1ccccc1)[C@@H](O)[C@H](O)[C@H](Cc1ccccc1)NC(=O)[C@H](NC(=O)N(C)Cc1nc2ccccc2[nH]1)C(C)C | 6.6 (≈ 7.56 µM) | 27000 | 5.77 | > 9.00
CC(C)[C@H](NC(=O)OCc1ccccc1)C(=O)N[C@@H](Cc1ccccc1)[C@@H](O)[C@@H](O)[C@H](Cc1ccccc1)NC(=O)[C@H](NC(=O)OCc1ccccc1)C(C)C | < 0.03 | > 100000 | 6.96 | > 9.00
CC(C)[C@H](NC(=O)OCc1ccccc1)C(=O)N[C@@H](Cc1ccccc1)[C@@H](O)[C@H](O)[C@H](Cc1ccccc1)NC(=O)[C@H](NC(=O)OCc1ccccc1)C(C)C | – | > 100000 | 7.05 | > 9.00
CC(C)[C@H](NC(=O)OCc1ccncc1)C(=O)N[C@@H](Cc1ccccc1)[C@H](O)[C@H](O)[C@H](Cc1ccccc1)NC(=O)[C@H](NC(=O)OCc1ccncc1)C(C)C | 0.62 (≈ 0.806 µM) | > 100000 | 6.22 | 8.64
CC(C)[C@H](NC(=O)OCc1ccccn1)C(=O)N[C@@H](Cc1ccccc1)[C@@H](O)[C@@H](O)[C@H](Cc1ccccc1)NC(=O)[C@H](NC(=O)OCc1ccccn1)C(C)C | 5.4 (≈ 7.02 µM) | > 100000 | 6.35 | > 9.00
CC(C)[C@H](NC(=O)CCN1CCOCC1)C(=O)N[C@@H](Cc1ccccc1)[C@@H](O)[C@@H](O)[C@H](Cc1ccccc1)NC(=O)[C@H](NC(=O)CCN1CCOCC1)C(C)C | > 1050 | > 100000 | 4.28 | 7.64
CC(C)[C@H](NC(=O)c1cc2ccccc2[nH]1)C(=O)N[C@@H](Cc1ccccc1)[C@@H](O)[C@@H](O)[C@H](Cc1ccccc1)NC(=O)[C@H](NC(=O)c1cc2ccccc2[nH]1)C(C)C | – | 49000 | 7.15 | > 9.00
CC(C)[C@H](NC(=O)c1cc2ccccc2[nH]1)C(=O)N[C@@H](Cc1ccccc1)C(O)[C@H](Cc1ccccc1)NC(=O)[C@H](NC(=O)c1cc2ccccc2[nH]1)C(C)C (stereo partly drawn) | – | 58000 | 5.05 | 8.92
CC(C)[C@H](NC(=O)N(C)Cc1nc2ccccc2[nH]1)C(=O)N[C@@H](Cc1ccccc1)[C@H](O)[C@H](O)[C@H](Cc1ccccc1)NC(=O)[C@H](NC(=O)N(C)Cc1nc2ccccc2[nH]1)C(C)C | 18 (≈ 20.6 µM) | 31000 | 5.72 | > 9.00
CC(C)[C@H](NC(=O)OCC1CCCCN1C)C(=O)N[C@@H](Cc1ccccc1)[C@@H](O)[C@H](Cc1ccccc1)NC(=O)[C@H](NC(=O)OCc1ccccc1)C(C)C (stereo partly drawn) | 19 (≈ 25.1 µM) | – | – | 7.20
